Data taken from the EternaBench riboswitch data.

System: MS2 coat protein
Assay: apparent Kd, MS2 coat protein; higher = weaker binding; RNA-MaP array; FMN 200 µM where present
How it was run: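 The titrant was SNAP-549-labelled MS2 coat protein, run from 0.7 or 1.5 nM in doubling steps to 3 µM. It was applied to designs transcribed by stalled E. coli RNA polymerase on Illumina sequencing-chip clusters, without ligand first and then with constant ligand, in 100 mM Tris-HCl pH 7.5, 80 mM KCl, 4 mM MgCl2, BSA, DTT, yeast tRNA and Tween-20. The apparent Kd is the median of filtered per-cluster binding-curve fits, with green signal normalised to red-channel RNA signal and control-cluster median Fmax.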

[1] = designed as: ON switch for flavin mononucleotide, no ligand
[2] = ligand present: flavin mononucleotide, designed as: ON switch for flavin mononucleotide
[3] = designed as: OFF switch for flavin mononucleotide, no ligand
[4] = ligand present: flavin mononucleotide, designed as: OFF switch for flavin mononucleotide

| Sequence | apparent Kd [1] [nM] | apparent Kd [2] [nM] | apparent Kd [3] [nM] | apparent Kd [4] [nM] |
| --- | --- | --- | --- | --- |
| UUUAAUCGAAACAUGAGGAUCACCCAUGUGUUGUAAUUAACAUAGGAUAUUUGUAUGCUUUUGUAAGAGAAGGAUGAUAAUACU | 21.2 | 16.1 | – | – |
| UUUAGUUGCGCGCAGGAUAUGUAUUAAUAUACAUGAGGAUCACCCAUGUGAGACCAAAUAGGUCUACAGAAGGGCGAAUCGCGAC | 446 | 47.6 | – | – |
| UUUAUAAAUUAGAAGGCGUGAUGAAUUACAAUAGACAUGAGGAUCACCCAUGUGUAUUCAUGUCAUGAGGAUAUAGUCAUAUAU | 47.2 | 19.4 | – | – |
| UUUAUACAUGAGGAUCACCCAUGUUAGGAUAUGGCUUUAAUGCCGCCGUCAUUAUCCGCCAGAAGGGACGUGUC | – | – | 32.2 | 30.4 |
| UUUAUAUUCAGAGGAUAUUGAUGUUGUAUUUUACAAGAAGGCUGAUUGUUUUGUAAUGUUAUUAUACAUGAGGAUCACCCAUGU | 22.1 | 15.6 | – | – |
| UUUAUGUAAGAGAAGGAGGACUUCAUGAGGAUCACCCAUGUGUUAGUACUUAGGAUAUUUGACAACAUGAGGAUCACCCAUGUC | 59.9 | 58.4 | – | – |
| UUUAUGUCAGGAUAUGAGUAGUAGAACAAUAGUACUACUACUCAGAAGGGACAUGAGGAUCACCCAUGUUUCUC | – | – | 23.4 | 143 |
| UUUAUGUCAGGAUAUUCGGAUAGGAAAACGAAAACCUAUCCGAAGAAGGGACAUGAGGAUCACCCAUGUAAAAA | – | – | 217 | 151 |
| UUUAUGUGAGGAUAUCAGUAGUAAAAAAAUAAAAUUACUACUGAGAAGGCACAUGAGGAUCACCCAUGUACUUC | – | – | 40.2 | 30.5 |
| UUUAUUUCGGCAGGAUAUACAUGUAUAUAUAUUCCUUCAUAUCUUAUUACAUGAGGAUCACCCAUGUAGAAGGGCCUUCUUCUC | – | – | 38.4 | 42.1 |
| UUUAUUUUGCAAGGAUAUGUUUAAUUUUAGUUUCCUUACACAUGAGGAUCACCCAUGUUAUACUUACAGAAGGUGCAUAAUUUU | – | – | 173 | 94.6 |
| UUUGAAUAGGUAGGAUAUACUUUCAAUUUUCUUUUCCUUACAUGAGGAUCACCCAUGUUUACAUUGUAGAAGGACCUCAUUGAU | – | – | 215 | 173 |
| UUUGCAUUCCGAGGAUAUUCAUAUAAUGACUUCACAUGAGGAUCACCCAUGUGGCGAUAGCCUAGGGAGAAGGCGGUUUGCUUU | 25.6 | 20.6 | – | – |
| UUUGGGCCUGUGAGGAUAUGCCCGGGUAAAUUUGGGCAGAAGGCACAUGAGGAUCACCCAUGUAAGGGCCCGGG | – | – | 31.5 | 21.4 |
| UUUGGUUUGCGAGGAUAUGCUUUUAGUAAGUUAGCAGAAGGCGCGUUACAUAGAACCUCUUGUUACAUGAGGAUCACCCAUGUU | – | – | 88.2 | 95 |
| UUUUAACAUGAGGAUCACCCAUGUCGUUCAAAUCAAGGAUAUCAAGCGUGUGCACACGCCUGAGAAGGUGAAGCUC | 55.8 | 98.9 | – | – |
| UUUUAACAUGAGGAUCACCCAUGUGAGGAUAUCGAAAUUUAUAUUAAUAUUAAUUAAACGAGAAGGCACAUUUU | – | – | 61.5 | 86.4 |
| UUUUAACAUGAGGAUCACCCAUGUGAGGAUAUCGAAAUUUAUAUUAAUAUUAUUAUUACGAGAAGGCACAUUUU | – | – | 71.9 | 91.1 |
| UUUUAACAUGAGGAUCACCCAUGUGAGGAUAUCGUUUUUUUUAUUAAUAUUAAUAAAACGAGAAGGCACAUUUU | – | – | 149 | 149 |
| UUUUAAUAAUAGAAGGAGCACUACAUGAGGAUCACCCAUGUGUUAGUAGUUAGGAUAUAUAAUAACAUGAGGAUCACCCAUGUA | 83.6 | 40.7 | – | – |
| UUUUAGCGAGGAUAUACAUUUUUUUUAUUAUCCUCAUUAUUACAUGAGGAUCACCCAUGUAGAAGGCGCAUUUU | – | – | 41 | 139 |
| UUUUAGUCAGGAUAUCGUUAAUUUAAUUGUUUGUAUUAGUUCGAGAAGGGACAUGAGGAUCACCCAUGUAUUUU | – | – | 33.5 | 43 |
| UUUUAUAAUACCUCAUGUACAUGAGGAUCACCCAUGUUAACUAAGGAUAUAUAUAAAUUAAUAAUGUAGAAGGUAGUAAUAUUU | – | – | 16.5 | 14.3 |
| UUUUCAUCAUCAGGAUAUUAACGUGGGCUACUUUAAGAAGGGAUAGUGGGAGAGGAUGUGAAACAUGAGGAUCACCCAUGUUGU | 14.2 | 10 | – | – |
| UUUUUACUUGUAGGAUAUGGAGACAUGAGGAUCACCCAUGUAUGAUAAGCUAAAUUAUGCUGUGGCCAGAAGGAUAUUAUUCUU | 48.2 | 53.7 | – | – |
| UUUUUGUGAGGAUAUCAGUAGUAAAUAAAUAAAAUAACUACUGAGAAGGCACAUGAGGAUCACCCAUGUUCUUU | – | – | 18.9 | 49.6 |
| UUUUUUGUAGUGAGGAUAUCGUUGUGGAUGUGGAUCGAGAAGGCACAUGAGGAUCACCCAUGUUAGUUGUGGUU | – | – | 155 | 216 |
